Results taken from article PMC2212508 (The Journal of Experimental Medicine, 1998).
Like-named read-outs stand apart in the source and are kept apart here.

Experiments:
Assay type in all cases: cell-based
[1] = molecular target: KCa (hKCa4), activated human T cells (Homo sapiens, UniProt O15554); assay: whole-cell patch clamp, KCa slope conductance near -80 mV
How it was run: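 Human T-cell blasts were made from Ficoll-isolated blood T cells with 10 μg/ml PHA. KCa was opened by dialysis with a pipette of 140 mM K+ aspartate, 7.8 mM CaCl2 and 10 mM EGTA (nominal 1 μM free Ca2+, pH 7.2). Ramps of 200 ms went from −120 to +50 mV every 30 s. Each compound was applied at 60 μM. Slope-conductance inhibition near −80 mV is mean ± SD, ≥3 experiments.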

[2] = molecular target: KV (Kv1.3), human T cells (Homo sapiens, UniProt P22001); assay: whole-cell patch clamp, peak KV current
KV (Kv1.3), human T cells, sequence (P22001 whole entry): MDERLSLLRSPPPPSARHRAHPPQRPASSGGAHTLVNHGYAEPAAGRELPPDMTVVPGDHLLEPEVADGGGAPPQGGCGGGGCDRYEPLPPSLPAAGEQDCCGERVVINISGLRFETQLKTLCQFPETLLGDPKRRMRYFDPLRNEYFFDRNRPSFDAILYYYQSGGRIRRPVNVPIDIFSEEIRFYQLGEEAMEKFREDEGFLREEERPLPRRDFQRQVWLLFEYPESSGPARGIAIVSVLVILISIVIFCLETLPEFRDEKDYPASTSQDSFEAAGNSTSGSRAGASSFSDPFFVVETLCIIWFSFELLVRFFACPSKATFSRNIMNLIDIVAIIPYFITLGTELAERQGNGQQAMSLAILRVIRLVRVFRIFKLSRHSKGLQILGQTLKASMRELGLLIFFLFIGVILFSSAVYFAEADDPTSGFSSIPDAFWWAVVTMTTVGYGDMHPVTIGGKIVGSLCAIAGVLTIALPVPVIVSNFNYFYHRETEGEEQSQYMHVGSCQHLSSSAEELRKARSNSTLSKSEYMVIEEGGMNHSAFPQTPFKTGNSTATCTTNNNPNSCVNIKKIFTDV
How it was run: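 Peripheral T cells came from healthy donors' venous blood by Ficoll-Hypaque. Recording was whole-cell at 20–25°C in Ringer, with a 160 mM K+ aspartate/10 mM EGTA pipette (pH 7.2). Pulses of 200 ms went from −80 to +30 mV every 30 s. Each steroid was bath-applied at 60 μM. Percent inhibition of peak KV current is mean ± SD, ≥3 experiments.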

Kv3.1 = molecular target: T1, Kv3.1 (Mus musculus, UniProt P15388); assay: whole-cell patch clamp; settings: read-out: % inhibition at 30 μM
T1 sequence (P15388 1-511): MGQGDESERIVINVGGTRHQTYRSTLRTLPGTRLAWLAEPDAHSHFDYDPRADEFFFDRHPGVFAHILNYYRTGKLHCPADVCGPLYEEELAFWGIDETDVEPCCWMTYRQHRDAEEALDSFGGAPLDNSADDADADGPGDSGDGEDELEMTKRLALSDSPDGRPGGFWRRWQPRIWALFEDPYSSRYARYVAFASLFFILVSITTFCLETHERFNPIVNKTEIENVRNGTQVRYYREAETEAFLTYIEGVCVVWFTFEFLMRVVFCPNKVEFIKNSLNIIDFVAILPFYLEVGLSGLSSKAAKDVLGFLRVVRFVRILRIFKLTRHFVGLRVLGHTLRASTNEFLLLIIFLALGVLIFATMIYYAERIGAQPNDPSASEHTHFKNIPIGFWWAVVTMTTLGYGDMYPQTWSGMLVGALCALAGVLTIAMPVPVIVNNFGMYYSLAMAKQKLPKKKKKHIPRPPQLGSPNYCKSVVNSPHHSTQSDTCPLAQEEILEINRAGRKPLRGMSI
How it was run: (§1)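 Cell lines stably expressing each cloned KV channel, cultured in RPMI 1640 with 10% heat-inactivated FBS at 37°C and 5% CO2. Whole-cell currents were recorded at 20–25°C in mammalian Ringer. The pipette held 160 mM K+ aspartate, 10 mM EGTA, pH 7.2. Steps of 200 ms went from −80 to +30 mV every 30 s. Test compound was bath-applied at 30 μM. Inhibition of peak current is mean ± SD from ≥3 experiments.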

Kv1.4 = assay: whole-cell patch clamp; settings: LTK cells; depolarizing pulses to +30 mV
How it was run: as §1

Kv1.3 (cloned) = Kv1.3 (cloned) (Mus musculus, UniProt P16390); assay: whole-cell patch clamp; settings: read-out: % inhibition at 30 μM
Kv1.3 (cloned), sequence (P16390 whole entry): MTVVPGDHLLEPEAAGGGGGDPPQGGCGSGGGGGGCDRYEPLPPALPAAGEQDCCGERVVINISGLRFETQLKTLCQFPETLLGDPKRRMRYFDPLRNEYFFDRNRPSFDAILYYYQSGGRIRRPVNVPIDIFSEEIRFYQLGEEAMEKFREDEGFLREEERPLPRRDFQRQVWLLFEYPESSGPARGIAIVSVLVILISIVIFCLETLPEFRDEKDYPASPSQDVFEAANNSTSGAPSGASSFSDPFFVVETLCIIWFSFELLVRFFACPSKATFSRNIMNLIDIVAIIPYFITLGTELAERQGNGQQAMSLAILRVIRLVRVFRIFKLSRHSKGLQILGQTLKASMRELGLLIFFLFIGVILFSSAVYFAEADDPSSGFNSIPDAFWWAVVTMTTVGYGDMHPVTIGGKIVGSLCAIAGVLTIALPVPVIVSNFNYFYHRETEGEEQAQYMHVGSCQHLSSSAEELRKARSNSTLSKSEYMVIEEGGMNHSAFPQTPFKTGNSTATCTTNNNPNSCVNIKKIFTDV
How it was run: as §1

hSKM1 = hSKM1 (Homo sapiens, UniProt P35499); assay: whole-cell patch clamp, peak Na+ current; settings: read-out: % inhibition at 30 μM
hSKM1, sequence (P35499 whole entry): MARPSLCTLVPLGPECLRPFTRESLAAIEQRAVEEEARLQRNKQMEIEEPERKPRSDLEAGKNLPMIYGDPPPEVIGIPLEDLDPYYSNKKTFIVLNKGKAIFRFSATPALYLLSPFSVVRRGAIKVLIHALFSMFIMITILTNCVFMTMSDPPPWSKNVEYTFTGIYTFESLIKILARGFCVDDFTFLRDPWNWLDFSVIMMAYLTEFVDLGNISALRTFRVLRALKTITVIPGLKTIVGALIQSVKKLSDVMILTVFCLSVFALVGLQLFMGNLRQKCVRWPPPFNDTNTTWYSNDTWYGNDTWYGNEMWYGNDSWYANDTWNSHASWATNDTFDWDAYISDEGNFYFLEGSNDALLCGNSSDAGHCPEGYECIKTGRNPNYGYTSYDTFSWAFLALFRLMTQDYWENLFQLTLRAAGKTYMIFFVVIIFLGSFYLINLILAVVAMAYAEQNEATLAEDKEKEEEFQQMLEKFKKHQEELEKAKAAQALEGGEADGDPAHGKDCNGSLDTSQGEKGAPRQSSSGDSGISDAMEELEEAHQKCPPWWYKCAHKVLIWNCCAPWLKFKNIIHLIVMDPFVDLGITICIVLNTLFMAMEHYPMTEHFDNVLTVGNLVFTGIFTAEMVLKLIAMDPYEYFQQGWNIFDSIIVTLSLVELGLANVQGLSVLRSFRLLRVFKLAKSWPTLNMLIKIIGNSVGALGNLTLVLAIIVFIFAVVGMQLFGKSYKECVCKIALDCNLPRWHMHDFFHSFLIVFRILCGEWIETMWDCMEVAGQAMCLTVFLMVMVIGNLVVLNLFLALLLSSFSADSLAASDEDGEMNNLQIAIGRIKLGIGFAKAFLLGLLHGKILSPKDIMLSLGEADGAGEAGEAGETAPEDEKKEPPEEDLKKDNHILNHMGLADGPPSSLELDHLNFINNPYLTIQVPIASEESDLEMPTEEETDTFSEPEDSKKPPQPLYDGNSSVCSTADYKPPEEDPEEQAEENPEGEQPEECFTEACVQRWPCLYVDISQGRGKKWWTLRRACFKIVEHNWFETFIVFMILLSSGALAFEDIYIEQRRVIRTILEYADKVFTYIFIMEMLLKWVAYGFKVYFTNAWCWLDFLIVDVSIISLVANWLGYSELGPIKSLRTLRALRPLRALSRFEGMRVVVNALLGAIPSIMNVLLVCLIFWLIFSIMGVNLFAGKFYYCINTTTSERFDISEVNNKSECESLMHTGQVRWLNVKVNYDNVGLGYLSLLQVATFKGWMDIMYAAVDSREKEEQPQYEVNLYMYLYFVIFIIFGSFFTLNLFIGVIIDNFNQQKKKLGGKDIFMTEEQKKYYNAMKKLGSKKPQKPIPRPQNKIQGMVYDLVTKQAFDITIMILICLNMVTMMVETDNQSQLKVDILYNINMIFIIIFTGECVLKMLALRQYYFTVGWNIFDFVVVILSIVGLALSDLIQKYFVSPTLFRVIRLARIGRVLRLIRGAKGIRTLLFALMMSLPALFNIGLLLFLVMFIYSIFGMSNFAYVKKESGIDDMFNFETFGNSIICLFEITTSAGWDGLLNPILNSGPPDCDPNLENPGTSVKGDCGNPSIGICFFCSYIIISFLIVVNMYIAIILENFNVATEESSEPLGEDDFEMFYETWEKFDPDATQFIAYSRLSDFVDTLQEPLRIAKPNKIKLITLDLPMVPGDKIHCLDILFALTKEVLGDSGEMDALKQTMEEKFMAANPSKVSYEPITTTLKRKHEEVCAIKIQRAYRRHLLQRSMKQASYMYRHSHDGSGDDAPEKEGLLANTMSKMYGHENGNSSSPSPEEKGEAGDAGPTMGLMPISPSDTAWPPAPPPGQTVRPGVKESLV
How it was run: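 Cloned hSKM1 Na+ channel was expressed in a cultured cell line and recorded by whole-cell patch clamp at 20–25°C, with mammalian Ringer as bath. Peak Na+ current was taken at +10 mV. Test compound was applied at 30 μM. Percent inhibition is mean ± SD from at least three experiments.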

KCa (hKCa4), activated human T cells, sequence (O15554 whole entry): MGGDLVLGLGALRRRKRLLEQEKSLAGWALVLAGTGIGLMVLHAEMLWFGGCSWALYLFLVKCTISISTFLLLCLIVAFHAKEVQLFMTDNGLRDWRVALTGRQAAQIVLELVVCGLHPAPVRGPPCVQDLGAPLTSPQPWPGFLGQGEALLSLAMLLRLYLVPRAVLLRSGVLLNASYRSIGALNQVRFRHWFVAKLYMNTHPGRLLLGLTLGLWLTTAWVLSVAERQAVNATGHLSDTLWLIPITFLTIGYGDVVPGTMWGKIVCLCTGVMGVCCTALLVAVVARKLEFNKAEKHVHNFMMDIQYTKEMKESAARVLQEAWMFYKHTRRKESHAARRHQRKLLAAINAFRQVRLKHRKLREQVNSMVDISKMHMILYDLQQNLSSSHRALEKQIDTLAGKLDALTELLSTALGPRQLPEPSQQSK

CC#C[C@]1(O)CC[C@H]2[C@@H]3CCC4=CC(=O)CCC4=C3[C@@H](c3ccc(N(C)C)cc3)C[C@@]21C [RU 486]
inhibition at 60 µM ([1]; read-out: RU 486): 55 ± 12% | inhibition at 60 µM ([2]; read-out: RU 486): 61 ± 15%

CC(=O)[C@@]1(O)CC[C@H]2[C@@H]3CCC4=CC(=O)CC[C@]4(C)[C@H]3CC[C@@]21C [OHP, 17α-hydroxy-4-pregnene-3,20-dione]
inhibition at 60 µM ([2]; read-out: OHP): 12 ± 6%

C[C@]12CCC(=O)C=C1CC[C@@H]1[C@@H]2[C@@H](O)C[C@]2(C=O)[C@@H](C(=O)CO)CC[C@@H]12 [Aldosterone]
inhibition at 60 µM ([2]; read-out: Aldosterone): 12 ± 13%

CC(=O)[C@H]1CC[C@H]2[C@@H]3CCC4=CC(=O)CC[C@]4(C)[C@H]3CC[C@]12C [progesterone]
inhibition at 30 µM (Kv3.1): 53 ± 3% | inhibition at 60 µM ([1]; read-out: Progesterone): 34 ± 11% | % inhibition at 30 μM (Kv1.4): 23 ± 8% | inhibition at 30 µM (Kv1.3 (cloned)): 44 ± 9% | inhibition at 30 µM (hSKM1): 11 ± 1%

C[C@]12CC[C@H](O)CC1=CC[C@@H]1[C@@H]2CC[C@]2(C)C(=O)CC[C@@H]12 [DHEA]
inhibition at 60 µM ([2]; read-out: DHEA): 10 ± 6%

C[C@]12CCC(=O)C=C1CC[C@@H]1[C@@H]2[C@@H](O)C[C@@]2(C)[C@H]1CC[C@]2(O)C(=O)CO [Cortisol]
inhibition at 60 µM ([2]; read-out: Cortisol): 13 ± 4%

C[C@]12CC[C@H]3[C@@H](CCC4=CC(=O)CC[C@@]43C)[C@@H]1CC[C@@H]2O [Testosterone]
inhibition at 60 µM ([2]; read-out: Testosterone): 17 ± 12%

C[C@]12CC[C@@H]3c4ccc(O)cc4CC[C@H]3[C@@H]1CC[C@@H]2O [Estradiol]
inhibition at 60 µM ([1]; read-out: Estradiol): 8 ± 10% | inhibition at 60 µM ([2]; read-out: Estradiol): 24 ± 7%
